Assay results: ChEMBL document CHEMBL1157912, “Impact of nature and length of linker incorporated in agonists on toll-like receptor 9-mediated immune responses” (J Med Chem, 2010)
Activity calls are given as the source filed them. The calls are words filed in the database; no cut-off is given here.

Assays:
[1] = target: T1, Toll-like receptor 9 (Homo sapiens) (UniProt Q9NR96); experiment: Induction of TLR9-mediated immune stimulation in human PBMC assessed as IL2R production at 2 ug/ml after 24 hrs by luminex multiplex assay (RVb = 0.02 +/- 0.01 ng/ml)
T1 sequence (whole entry): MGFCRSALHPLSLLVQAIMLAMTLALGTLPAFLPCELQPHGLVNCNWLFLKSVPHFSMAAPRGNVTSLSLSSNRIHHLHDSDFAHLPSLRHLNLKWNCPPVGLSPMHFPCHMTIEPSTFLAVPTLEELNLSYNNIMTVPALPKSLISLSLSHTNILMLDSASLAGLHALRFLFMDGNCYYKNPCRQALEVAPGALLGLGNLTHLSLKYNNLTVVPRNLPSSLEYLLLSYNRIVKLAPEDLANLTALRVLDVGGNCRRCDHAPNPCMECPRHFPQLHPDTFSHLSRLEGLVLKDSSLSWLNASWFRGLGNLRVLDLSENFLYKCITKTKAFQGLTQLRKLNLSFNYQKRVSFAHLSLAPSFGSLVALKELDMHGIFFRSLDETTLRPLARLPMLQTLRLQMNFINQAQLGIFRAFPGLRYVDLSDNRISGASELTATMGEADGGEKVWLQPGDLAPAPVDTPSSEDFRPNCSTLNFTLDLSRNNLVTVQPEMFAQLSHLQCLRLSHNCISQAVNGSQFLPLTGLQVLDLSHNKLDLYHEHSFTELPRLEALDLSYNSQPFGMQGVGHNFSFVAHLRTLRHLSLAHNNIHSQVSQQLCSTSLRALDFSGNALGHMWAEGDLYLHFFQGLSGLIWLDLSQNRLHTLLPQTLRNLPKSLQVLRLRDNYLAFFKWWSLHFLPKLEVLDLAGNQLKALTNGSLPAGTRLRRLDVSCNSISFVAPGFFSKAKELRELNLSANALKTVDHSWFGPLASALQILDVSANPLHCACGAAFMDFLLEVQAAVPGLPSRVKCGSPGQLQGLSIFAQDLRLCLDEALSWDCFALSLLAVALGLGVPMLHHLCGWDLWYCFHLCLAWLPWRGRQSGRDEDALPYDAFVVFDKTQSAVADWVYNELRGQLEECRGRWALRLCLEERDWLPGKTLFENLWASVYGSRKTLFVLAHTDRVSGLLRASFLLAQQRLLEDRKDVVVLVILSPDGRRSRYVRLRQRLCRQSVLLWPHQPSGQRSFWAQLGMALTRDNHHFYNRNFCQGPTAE

[2] = system: Mus musculus; experiment: Immunostimulatory activity in C57BL/6 mouse assessed as increase in serum IL12 level at 1 mg/kg, sc after 2 hrs by ELISA; type: functional, organism-based; parameters: dose 1 mg/kg
How it was run: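 Female C57BL/6 mice (n=3) received a single subcutaneous agonist dose of 1 mg/kg. Blood was taken by retro-orbital bleeding 2 h later, and serum IL-12 was measured by sandwich ELISA. Values are the mean of three mice ± SD.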

[3] = target: T1, Toll-like receptor 9 (Homo sapiens); experiment: Induction of TLR9-mediated immune stimulation in human PBMC assessed as IL1Ralpha production at 2 ug/ml after 24 hrs by luminex multiplex assay (RVb = 0.12 +/- 0.03 ng/ml)
[4] = target: T1, Toll-like receptor 9 (Homo sapiens); experiment: Induction of TLR9-mediated immune stimulation in human PBMC assessed as IL12 production at 2 ug/ml after 24 hrs by luminex multiplex assay (RVb = 0.00 ng/ml)

Row | Activity [1] | Activity [3] | Activity [4] | Compound | Activity [2]
1 | 0.07 ng/mL | 13.6 ng/mL | 0.13 ng/mL | Cc1cn([C@H]2C[C@H](O[C@H]3C[C@@H](O)C[C@@H](OP(=O)(S)O[C@H]4C[C@H](n5cc(C)c(=O)[nH]c5=O)O[C@@H]4COP(=O)(S)O[C@H]4[C@@H](O)[C@H](n5ccc(N)nc5=O)O[C@@H]4COP(=O)(S)O[C@H]4C[C@H](n5cc(C)c(=O)[nH]c5=O)O[C@@H]4COP(=O)(S)O[C@H]4C[C@H](n5cc(C)c(=O)[nH]c5=O)O[C@@H]4COP(=O)(S)O[C@H]4C[C@H](n5ccc6c(=O)[nH]c(N)nc65)O[C@@H]4COP(=O)(S)O[C@H]4[C@@H](O)[C@H](n5ccc(N)nc5=O)O[C@@H]4COP(=O)(S)O[C@H]4C[C@H](n5cc(C)c(=O)[nH]c5=O)O[C@@H]4COP(=O)(S)O[C@H]4[C@@H](O)[C@H](n5cnc6c(=O)[nH]c(N)nc65)O[C@@H]4COP(=O)(S)O[C@H]4C[C@H](n5cc(C)c(=O)[nH]c5=O)O[C@@H]4COP(=O)(S)O[C@H]4[C@@H](O)[C@H](n5ccc(N)nc5=O)O[C@@H]4COP(=O)(S)O[C@H]4C[C@H](n5cc(C)c(=O)[nH]c5=O)O[C@@H]4CO)C3)[C@@H](COP(=O)(S)O[C@H]3[C@@H](O)[C@H](n4ccc(N)nc4=O)O[C@@H]3COP(=O)(S)O[C@H]3C[C@H](n4cc(C)c(=O)[nH]c4=O)O[C@@H]3COP(=O)(S)O[C@H]3C[C@H](n4cc(C)c(=O)[nH]c4=O)O[C@@H]3COP(=O)(S)O[C@H]3C[C@H](n4ccc5c(=O)[nH]c(N)nc54)O[C@@H]3COP(=O)(S)O[C@H]3[C@@H](O)[C@H](n4ccc(N)nc4=O)O[C@@H]3COP(=O)(S)O[C@H]3C[C@H](n4cc(C)c(=O)[nH]c4=O)O[C@@H]3COP(=O)(S)O[C@H]3[C@@H](O)[C@H](n4cnc5c(=O)[nH]c(N)nc54)O[C@@H]3COP(=O)(S)O[C@H]3C[C@H](n4cc(C)c(=O)[nH]c4=O)O[C@@H]3COP(=O)(S)O[C@H]3[C@@H](O)[C@H](n4ccc(N)nc4=O)O[C@@H]3COP(=O)(S)O[C@H]3C[C@H](n4cc(C)c(=O)[nH]c4=O)O[C@@H]3CO)O2)c(=O)[nH]c1=O (some centres not stated) | Active
2 | 0.09 ng/mL | 16.4 ng/mL | 0.16 ng/mL | Cc1cn([C@H]2C[C@H](OCC[C@H](O)COP(=O)(S)O[C@H]3C[C@H](n4cc(C)c(=O)[nH]c4=O)O[C@@H]3COP(=O)(S)O[C@H]3[C@@H](O)[C@H](n4ccc(N)nc4=O)O[C@@H]3COP(=O)(S)O[C@H]3C[C@H](n4cc(C)c(=O)[nH]c4=O)O[C@@H]3COP(=O)(S)O[C@H]3C[C@H](n4cc(C)c(=O)[nH]c4=O)O[C@@H]3COP(=O)(S)O[C@H]3C[C@H](n4ccc5c(=O)[nH]c(N)nc54)O[C@@H]3COP(=O)(S)O[C@H]3[C@@H](O)[C@H](n4ccc(N)nc4=O)O[C@@H]3COP(=O)(S)O[C@H]3C[C@H](n4cc(C)c(=O)[nH]c4=O)O[C@@H]3COP(=O)(S)O[C@H]3[C@@H](O)[C@H](n4cnc5c(=O)[nH]c(N)nc54)O[C@@H]3COP(=O)(S)O[C@H]3C[C@H](n4cc(C)c(=O)[nH]c4=O)O[C@@H]3COP(=O)(S)O[C@H]3[C@@H](O)[C@H](n4ccc(N)nc4=O)O[C@@H]3COP(=O)(S)O[C@H]3C[C@H](n4cc(C)c(=O)[nH]c4=O)O[C@@H]3CO)[C@@H](COP(=O)(S)O[C@H]3[C@@H](O)[C@H](n4ccc(N)nc4=O)O[C@@H]3COP(=O)(S)O[C@H]3C[C@H](n4cc(C)c(=O)[nH]c4=O)O[C@@H]3COP(=O)(S)O[C@H]3C[C@H](n4cc(C)c(=O)[nH]c4=O)O[C@@H]3COP(=O)(S)O[C@H]3C[C@H](n4ccc5c(=O)[nH]c(N)nc54)O[C@@H]3COP(=O)(S)O[C@H]3[C@@H](O)[C@H](n4ccc(N)nc4=O)O[C@@H]3COP(=O)(S)O[C@H]3C[C@H](n4cc(C)c(=O)[nH]c4=O)O[C@@H]3COP(=O)(S)O[C@H]3[C@@H](O)[C@H](n4cnc5c(=O)[nH]c(N)nc54)O[C@@H]3COP(=O)(S)O[C@H]3C[C@H](n4cc(C)c(=O)[nH]c4=O)O[C@@H]3COP(=O)(S)O[C@H]3[C@@H](O)[C@H](n4ccc(N)nc4=O)O[C@@H]3COP(=O)(S)O[C@H]3C[C@H](n4cc(C)c(=O)[nH]c4=O)O[C@@H]3CO)O2)c(=O)[nH]c1=O (some centres not stated) | Active
3 | 0.02 ng/mL | 14.2 ng/mL | 0.12 ng/mL | Cc1cn([C@H]2C[C@H](O[C@@H]3C[C@@H](O)C[C@@H](OP(=O)(S)O[C@H]4C[C@H](n5cc(C)c(=O)[nH]c5=O)O[C@@H]4COP(=O)(S)O[C@H]4[C@@H](O)[C@H](n5ccc(N)nc5=O)O[C@@H]4COP(=O)(S)O[C@H]4C[C@H](n5cc(C)c(=O)[nH]c5=O)O[C@@H]4COP(=O)(S)O[C@H]4C[C@H](n5cc(C)c(=O)[nH]c5=O)O[C@@H]4COP(=O)(S)O[C@H]4C[C@H](n5ccc6c(=O)[nH]c(N)nc65)O[C@@H]4COP(=O)(S)O[C@H]4[C@@H](O)[C@H](n5ccc(N)nc5=O)O[C@@H]4COP(=O)(S)O[C@H]4C[C@H](n5cc(C)c(=O)[nH]c5=O)O[C@@H]4COP(=O)(S)O[C@H]4[C@@H](O)[C@H](n5cnc6c(=O)[nH]c(N)nc65)O[C@@H]4COP(=O)(S)O[C@H]4C[C@H](n5cc(C)c(=O)[nH]c5=O)O[C@@H]4COP(=O)(S)O[C@H]4[C@@H](O)[C@H](n5ccc(N)nc5=O)O[C@@H]4COP(=O)(S)O[C@H]4C[C@H](n5cc(C)c(=O)[nH]c5=O)O[C@@H]4CO)C3)[C@@H](COP(=O)(S)O[C@H]3[C@@H](O)[C@H](n4ccc(N)nc4=O)O[C@@H]3COP(=O)(S)O[C@H]3C[C@H](n4cc(C)c(=O)[nH]c4=O)O[C@@H]3COP(=O)(S)O[C@H]3C[C@H](n4cc(C)c(=O)[nH]c4=O)O[C@@H]3COP(=O)(S)O[C@H]3C[C@H](n4ccc5c(=O)[nH]c(N)nc54)O[C@@H]3COP(=O)(S)O[C@H]3[C@@H](O)[C@H](n4ccc(N)nc4=O)O[C@@H]3COP(=O)(S)O[C@H]3C[C@H](n4cc(C)c(=O)[nH]c4=O)O[C@@H]3COP(=O)(S)O[C@H]3[C@@H](O)[C@H](n4cnc5c(=O)[nH]c(N)nc54)O[C@@H]3COP(=O)(S)O[C@H]3C[C@H](n4cc(C)c(=O)[nH]c4=O)O[C@@H]3COP(=O)(S)O[C@H]3[C@@H](O)[C@H](n4ccc(N)nc4=O)O[C@@H]3COP(=O)(S)O[C@H]3C[C@H](n4cc(C)c(=O)[nH]c4=O)O[C@@H]3CO)O2)c(=O)[nH]c1=O (some centres not stated) | Active
